# Activity calls are given as the source filed them. The rule behind the calls is not given here.
# What was measured:
# SK-OV-3 [1] = experiment: Synergistic antiproliferative activity against lapatinib pretreated human SK-OV-3 cells assessed as combination index at ED50 measured after 72 hrs by celltiter-glo assay; type: functional
# NCI-H292 = experiment: Antitumor activity against human NCI-H292 cells xenografted in CD-1 mouse assessed as tumor growth suppression at 360 mg/kg, po administered once a week for 2 weeks starting 2 hrs post-erlotinib treatment and measured twice a week during compound dosing by caliper method; type: functional, organism-based
# In short: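 Female CD1-nude mice carried s.c. NCI-H292 cells in Matrigel/PBS and were randomized at 0.2 cm³, n = 5. […] MK-2206 (30% Captisol) was given 2 h later at 120 mg/kg po on days 0, 2, 4, 7, 9, 11, or at 360 mg/kg on days 0 and 7. Control received vehicle. Caliper volume twice weekly.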
# NCI-H23 = experiment: Synergistic antiproliferative activity against human NCI-H23 cells assessed as combination index at ED90 measured after 72 hrs in presence of erlotinib by celltiter-glo assay; type: functional
# NCI-H358 = experiment: Synergistic antiproliferative activity against human NCI-H358 cells assessed as combination index at ED75 measured after 72 hrs in presence of erlotinib by celltiter-glo assay; type: functional
# SK-OV-3 [2] = experiment: Synergistic antiproliferative activity against human SK-OV-3 cells assessed as combination index at ED50 treated 24 hrs prior to lapatinib and measured after 72 hrs by celltiter-glo assay; type: functional; details: time 96 hrs
# SK-BR-3 [3] = experiment: Synergistic antiproliferative activity against human SK-BR-3 cells assessed as combination index at ED75 measured after 96 hrs in presence of lapatinib by celltiter-glo assay; type: functional
# NCI-N87 = experiment: Synergistic antiproliferative activity against human NCI-N87 cells assessed as combination index at ED75 measured after 96 hrs in presence of lapatinib by celltiter-glo assay; type: functional
# HCC70 [4] = experiment: Synergistic antiproliferative activity against human HCC70 cells assessed as combination index at ED50 measured after 72 hrs in presence of lapatinib by celltiter-glo assay; type: functional
# In short: (§1)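 Cells grown in RPMI 1640 with 10% heat-inactivated FBS at 37°C, 5% CO₂. Seeded at 2 to 3 × 10³ per well; drugs added 24 h later. […] Viability read as cellular ATP by CellTiter-Glo. CI calculated by Chou–Talalay from median-effect plots at ED50, ED75 and ED90.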
# [5] = Toxicity in human NCI-H460 cells xenografted CD1 nude mouse assessed as body weight loss at 120 mg/kg, po administered 3 times per week for 2 weeks measured on day 14 to 16; type: organism-based; details: in vivo, 336 h, time 14-16 day
# In short: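 NCI-H460 cells in 50% Matrigel/PBS injected s.c. into flank of CD1-nude mice; randomized at mean tumour 0.2 cm³ (n = 5). MK-2206 in 30% Captisol, 120 mg/kg p.o. days 0, 2, 4, 7, 9, 11. Carboplatin 50 mg/kg i.v. in saline days 0 and 7 (from day 12 after implant), or gemcitabine 100 mg/kg i.v. in saline days 0 and 7 (from day 8). Body weight monitored.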
# SK-BR-3 [6] = experiment: Synergistic antiproliferative activity against human SK-BR-3 cells assessed as combination index at ED75 measured after 72 hrs in presence of lapatinib by celltiter-glo assay; type: functional
# HCC1954 [7] = experiment: Synergistic antiproliferative activity against human HCC1954 cells assessed as combination index at ED75 measured after 72 hrs in presence of lapatinib by celltiter-glo assay; type: functional; in short: as §1
# A2780 = experiment: Synergistic antiproliferative activity against human A2780 cells assessed as combination index at ED75 measured after 72 hrs in presence of camptothecin by celltiter-glo assay; type: functional
# In short: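 Cells were seeded at 2–3 × 10³ per well in RPMI 1640 with 10% FBS. At 24 h, MK-2206 and the partner drug were added simultaneously at constant concentration ratios spanning each agent's IC₅₀, for 72 h. Growth was read as cellular ATP by CellTiter-Glo. CI was taken from median-effect plots of each agent alone and in combination (Chou–Talalay), at ED₅₀, ED₇₅ and ED₉₀.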
# [8] = Toxicity in human PC-3 cells xenografted CD1 nude mouse assessed as body weight loss at 120 mg/kg, po administered 3 times per week for 2 weeks measured during compound dosing relative to control; type: organism-based; details: in vivo, 336 h
# In short: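 Male CD1-nude mice with s.c. PC-3 tumours (50% Matrigel/50% PBS, left flank), randomized at mean 0.2 cm³, n=5/group, treated from 25 d post-implant. Body weight monitored versus vehicle-only controls.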
# [9] = molecular target: RAC-alpha serine/threonine-protein kinase (Homo sapiens) (UniProt P31749); experiment: Inhibition of AKT in human A-431 cells assessed as reduction in PRAS40 phosphorylation at T246 residue at 5 umol/L measured after 5 hrs in presence of erlotinib by Western blot analysis; type: cell-based; details: dose 5.0 µmol/L
# In short: (§2)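 Cells were lysed in Tris-HCl pH 7.5, 150 mM NaCl, 1% Triton X-100 with protease and phosphatase inhibitors. Lysates were run on SDS-PAGE, transferred to nitrocellulose and probed with phospho-specific antibodies.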
# HCC1954 [10] = experiment: Synergistic antiproliferative activity against human HCC1954 cells assessed as combination index at ED50 measured after 96 hrs in presence of lapatinib by celltiter-glo assay; type: functional
# [11] = molecular target: RAC-alpha serine/threonine-protein kinase (Homo sapiens) (UniProt P31749); experiment: Inhibition of AKT in human A-431 cells assessed as reduction in S6 phosphorylation at S240/S244 residues at 5 umol/L measured after 5 hrs in presence of erlotinib by Western blot analysis; type: cell-based; details: dose 5.0 µmol/L; in short: as §2
# HCC70 [12] = experiment: Synergistic antiproliferative activity against human HCC70 cells assessed as combination index at ED50 measured after 72 hrs in presence of docetaxel by celltiter-glo assay; type: functional; in short: as §1
# [13] = Toxicity in human NCI-H460 cells xenografted CD1 nude mouse assessed as body weight loss at 120 mg/kg, po administered 3 times per week for 2 weeks in presence of gemcitabine measured during compound dosing relative to control; type: organism-based; details: in vivo, 336 h
# In short: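 CD1-nude mice with s.c. NCI-H460 xenografts, randomized at mean 0.2 cm³, n=5/group, dosing from day 8 post-implant. Body weight compared with vehicle-only controls.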
# NCI-H1299 = experiment: Antiproliferative activity against human NCI-H1299 cells assessed as reduction in cell proliferation measured after 72 hrs by celltiter-glo assay; type: functional, cell-based; details: NCI-H1299, 72 h
# In short: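 Cells in RPMI 1640 with 10% heat-inactivated FBS at 37°C and 5% CO₂ were seeded at 2 to 3 × 10³ per well. […] Growth was read as cellular ATP by CellTiter-Glo.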
# HCC1954 [14] = experiment: Synergistic antiproliferative activity against lapatinib pretreated human HCC1954 cells assessed as combination index at ED75 measured after 72 hrs by celltiter-glo assay; type: functional
# NCI-H460 = experiment: Synergistic antiproliferative activity against human NCI-H460 cells assessed as combination index at ED75 measured after 72 hrs in presence of doxorubicin by celltiter-glo assay; type: functional
# SK-BR-3 [15] = experiment: Synergistic antiproliferative activity against human SK-BR-3 cells assessed as combination index at ED50 measured after 72 hrs in presence of lapatinib by celltiter-glo assay; type: functional
# NCI-H661 = experiment: Synergistic antiproliferative activity against human NCI-H661 cells assessed as combination index at ED25 to ED90 measured after 72 hrs in presence of gemcitabine by celltiter-glo assay; type: functional
# Sequence of RAC-alpha serine/threonine-protein kinase (Homo sapiens) (P31749 whole entry): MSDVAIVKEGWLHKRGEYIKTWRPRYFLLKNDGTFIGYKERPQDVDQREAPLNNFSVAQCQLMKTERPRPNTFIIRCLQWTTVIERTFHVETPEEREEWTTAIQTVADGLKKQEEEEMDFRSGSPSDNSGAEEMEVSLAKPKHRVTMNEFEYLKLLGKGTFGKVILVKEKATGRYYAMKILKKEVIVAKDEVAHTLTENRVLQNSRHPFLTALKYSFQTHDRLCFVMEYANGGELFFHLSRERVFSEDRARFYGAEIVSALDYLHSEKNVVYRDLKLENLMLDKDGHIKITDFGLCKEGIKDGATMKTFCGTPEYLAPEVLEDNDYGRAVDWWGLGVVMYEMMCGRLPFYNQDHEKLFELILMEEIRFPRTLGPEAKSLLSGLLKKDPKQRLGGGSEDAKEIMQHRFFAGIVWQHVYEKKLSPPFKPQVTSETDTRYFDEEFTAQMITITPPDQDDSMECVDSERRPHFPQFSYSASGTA
compound,measurement,setting,value
Cl.NC1(c2ccc(-c3nc4ccn5c(=O)[nH]nc5c4cc3-c3ccccc3)cc2)CCC1,CI50,SK-OV-3 [1],0.18
same,Activity,NCI-H292,Active
same,CI90,NCI-H23,0.68
same,CI75,NCI-H358,0.19
same,CI50,SK-OV-3 [2],0.18
same,CI75,SK-BR-3 [3],0.18
same,CI75,NCI-N87,0.18
same,CI50,HCC70 [4],0.46
same,Activity,[5],Non-Toxic
same,CI75,SK-BR-3 [6],0.19
same,CI75,HCC1954 [7],0.13
same,CI75,A2780,0.4
same,Activity,[8],8%
same,inhibition,[9],Active
same,CI50,HCC1954 [10],0.18
same,inhibition,[11],Active
same,CI50,HCC70 [12],0.9
same,Activity,[13],7%
same,IC50,NCI-H1299,27 µM
same,CI75,HCC1954 [14],0.18
same,CI75,NCI-H460,0.18
same,CI50,SK-BR-3 [15],0.43
same,CI,NCI-H661,0.53
